Test results as given in ChEMBL document CHEMBL3994654, “Discovery of phenyl acetamides as potent and selective GPR119 agonists” (Bioorg Med Chem Lett, 2017).
In brackets after ≈: the same amount, converted by molar mass.

What was measured:
[1] = target: T1, Glucose-dependent insulinotropic receptor (Homo sapiens, UniProt Q8TDV5); assay: Agonist activity at human GPR119 expressed in HEK293 cells assessed as increase in intracellular cAMP level after 60 mins by HTRF assay; format: functional, cell-based
T1 sequence (Q8TDV5 whole entry): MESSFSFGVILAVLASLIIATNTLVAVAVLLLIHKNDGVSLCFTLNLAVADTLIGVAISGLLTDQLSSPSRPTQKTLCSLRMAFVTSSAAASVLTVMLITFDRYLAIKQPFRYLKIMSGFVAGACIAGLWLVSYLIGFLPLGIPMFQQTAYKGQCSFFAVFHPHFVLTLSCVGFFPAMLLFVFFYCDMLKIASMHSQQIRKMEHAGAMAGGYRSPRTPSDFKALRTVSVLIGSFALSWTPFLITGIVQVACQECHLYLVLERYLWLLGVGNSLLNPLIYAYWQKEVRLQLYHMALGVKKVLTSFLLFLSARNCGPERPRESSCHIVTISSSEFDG
Summary of the method: (§1)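 cAMP stimulation is also given as % control at the top concentration, relative to an internal agonist control set at 100% cAMP stimulation. EC50 values are means of at least 2 independent experiments, except for two compounds.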

[2] = target: T2, Glucose-dependent insulinotropic receptor (Homo sapiens) (UniProt Q8TDV5); assay: Agonist activity at human GPR119 expressed in HEK293 cells assessed as increase in intracellular cAMP level after 60 mins by HTRF assay relative to control; format: functional, cell-based
T2 sequence (whole entry): T1 sequence (Q8TDV5 whole entry)
Summary of the method: (§2)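 EC50 values are means of at least 2 independent experiments, with a few single determinations. Maximal response is reported as the percentage of cAMP stimulation at the maximal dose tested, normalised to an internal agonist control set as 100%.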

[3] = target: T3, Glucose-dependent insulinotropic receptor (Mus musculus, UniProt Q7TQP3); assay: Agonist activity at mouse GPR119 expressed in CHO cells co-expressing Galpha15 assessed as increase in intracellular cAMP level after 60 mins by HTRF assay; format: functional, cell-based; summary of the method: as §1
T3 sequence (Q7TQP3 whole entry): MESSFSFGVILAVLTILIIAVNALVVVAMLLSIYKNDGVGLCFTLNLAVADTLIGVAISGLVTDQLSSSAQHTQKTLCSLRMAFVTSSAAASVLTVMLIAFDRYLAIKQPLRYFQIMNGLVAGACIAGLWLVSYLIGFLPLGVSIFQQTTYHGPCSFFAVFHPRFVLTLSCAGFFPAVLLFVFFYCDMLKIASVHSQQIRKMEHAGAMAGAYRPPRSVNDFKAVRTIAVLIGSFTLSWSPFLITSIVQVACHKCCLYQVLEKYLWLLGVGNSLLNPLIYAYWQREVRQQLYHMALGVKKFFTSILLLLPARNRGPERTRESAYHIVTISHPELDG

[4] = target: T4, Glucose-dependent insulinotropic receptor (Mus musculus) (UniProt Q7TQP3); assay: Agonist activity at mouse GPR119 expressed in CHO cells co-expressing Galpha15 assessed as increase in intracellular cAMP level after 60 mins by HTRF assay relative to control; format: functional, cell-based; summary of the method: as §2
T4 sequence (whole entry): T3 sequence (Q7TQP3 whole entry)

[5] = Kinetic solubility in fasted state simulated intestinal fluid at pH 6.5; format: physicochemical; conditions: read-out: Kinetic_solubility
[6] = Half life in Wistar Han rat at 0.5 mg/kg, iv by LC-MS/MS analysis; format: ADME, organism-based; conditions: in vivo
[7] = target: T5, Voltage-gated inwardly rectifying potassium channel KCNH2 (Homo sapiens, UniProt Q12809)
[8] = target: T5, Voltage-gated inwardly rectifying potassium channel KCNH2; assay: Inhibition of human ERG by PatchXpress method

T5 sequence (Q12809 whole entry): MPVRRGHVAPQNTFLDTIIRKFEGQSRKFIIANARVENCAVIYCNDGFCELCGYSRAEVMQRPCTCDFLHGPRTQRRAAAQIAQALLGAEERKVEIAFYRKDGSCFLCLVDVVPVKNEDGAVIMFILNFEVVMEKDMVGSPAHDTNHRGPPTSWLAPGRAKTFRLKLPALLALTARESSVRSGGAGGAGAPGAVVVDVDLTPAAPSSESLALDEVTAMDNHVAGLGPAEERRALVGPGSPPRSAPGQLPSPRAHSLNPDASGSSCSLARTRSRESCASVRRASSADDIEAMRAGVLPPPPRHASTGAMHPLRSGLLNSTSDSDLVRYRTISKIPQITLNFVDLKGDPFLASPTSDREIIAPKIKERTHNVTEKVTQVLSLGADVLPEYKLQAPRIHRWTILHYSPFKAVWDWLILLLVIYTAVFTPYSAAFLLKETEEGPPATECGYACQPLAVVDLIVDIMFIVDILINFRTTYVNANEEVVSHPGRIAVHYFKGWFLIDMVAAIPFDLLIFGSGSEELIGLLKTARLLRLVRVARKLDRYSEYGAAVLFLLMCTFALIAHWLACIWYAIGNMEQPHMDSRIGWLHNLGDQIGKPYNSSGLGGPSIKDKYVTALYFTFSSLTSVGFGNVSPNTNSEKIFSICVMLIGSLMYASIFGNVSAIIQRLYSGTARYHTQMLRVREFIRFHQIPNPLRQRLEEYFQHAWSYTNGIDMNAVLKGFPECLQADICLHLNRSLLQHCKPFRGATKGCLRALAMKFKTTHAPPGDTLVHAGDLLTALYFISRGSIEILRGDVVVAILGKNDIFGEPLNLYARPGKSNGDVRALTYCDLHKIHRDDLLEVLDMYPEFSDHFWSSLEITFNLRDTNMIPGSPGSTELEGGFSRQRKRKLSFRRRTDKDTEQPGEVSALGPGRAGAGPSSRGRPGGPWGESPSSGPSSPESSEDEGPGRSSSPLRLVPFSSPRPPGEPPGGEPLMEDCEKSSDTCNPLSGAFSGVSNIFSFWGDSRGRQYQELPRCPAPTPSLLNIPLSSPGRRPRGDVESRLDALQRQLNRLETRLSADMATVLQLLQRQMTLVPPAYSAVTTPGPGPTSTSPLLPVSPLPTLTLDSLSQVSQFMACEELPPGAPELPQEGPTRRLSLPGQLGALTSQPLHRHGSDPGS

| SMILES | EC50 [1] [nM] | Activity [2] [%] | EC50 [3] [nM] | Activity [4] [%] | solubility kinetic [5] [µM] | half-life [6] [h] | IC50 [7] [nM] | IC50 [8] [nM] |
| --- | --- | --- | --- | --- | --- | --- | --- | --- |
| O=C(Cc1ccc(OCC[C@@H]2C[C@@H]2C2CCN(c3ncc(Cl)cn3)CC2)c(F)c1)N1CCC1 | 2.2 | 106 | 1.6 | 91 | 65 (≈ 30.7 µg/mL) |  |  |  |
| CC1(OC(=O)N2CCC([C@H]3C[C@H]3CCOc3ccc(CC(=O)N4CCC4)c(F)c3)CC2)CC1 | 3.3 | 127 | 6.6 | 115 | 138 (≈ 63.3 µg/mL) | 1.6 | 23000 | 8600 |
| O=C(Cc1ccc(OCC[C@@H]2C[C@@H]2C2CCN(c3ncc(Cl)cn3)CC2)nc1)N1CCC1 | 9.4 | 112 | 5.1 | 133 | 83 (≈ 37.8 µg/mL) |  | 2100 |  |

The next molecules have a lower EC50 [1] than those just listed; values first:

| EC50 [1] [nM] | Activity [2] [%] | EC50 [3] [nM] | Activity [4] [%] | solubility kinetic [5] [µM] | half-life [6] [h] | SMILES | IC50 [7] [nM] | IC50 [8] [nM] |
| --- | --- | --- | --- | --- | --- | --- | --- | --- |
| 2 | 78 | 6.7 | 102 | 126 (≈ 59.3 µg/mL) | 1.8 | CC(C)c1noc(N2CCC([C@H]3C[C@H]3CCOc3ccc(CC(=O)N4CCC4)c(F)c3)CC2)n1 | 7000 |  |
| 1.8 | 104 | 1.5 | 91 | 22 (≈ 10 µg/mL) |  | O=C(Cc1ccc(OCC[C@@H]2C[C@@H]2C2CCN(c3ncc(Cl)cn3)CC2)cc1)NC1CC1 | > 60000 |  |
| 0.8 | 89 | 6.7 | 110 | 144 (≈ 70.4 µg/mL) | 3.5 | O=C(Cc1ccc(OCC[C@@H]2C[C@@H]2C2CCN(c3ncc(Cl)cn3)CC2)cc1F)N1CC(O)C1 |  |  |
